pIC50: −log10 of the molar value. Several values for one entry are separate records, joined by “and”; a condition that tells them apart may be missing. Equal entries are not always repeated.
How the values were obtained:
[1] = target: GABA-A receptor; anion channel; assay: Displacement of [3H]flunitrazepam (FNZ) from GABA-A benzodiazepine receptor in rat forebrain
[2] = test system: Rattus norvegicus; assay: Compound tested for its effect on Nonconflict(VI) operant responding of rats at a dose of 10.0 mg/kg administered perorally.; assay type: functional; settings: route oral
In short: (§1)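 Cook-Davidson conflict procedure in rats given oral doses. Rats lever-press for milk reward with shock (conflict, FR) and without shock (nonconflict, VI). Value is % change in response rate, with significance set at P < 0.05. The minimally effective oral dose is taken as the dose raising conflict responding or lowering VI responding.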

[3] = test system: Rattus norvegicus; assay: Compound tested for its effect on Nonconflict(VI) operant responding of rats at a dose of 3.0 mg/kg administered perorally.; assay type: functional; settings: route oral; in short: as §1
[4] = test system: Rattus norvegicus; assay: Compound tested for its effect on conflict(FR) operant responding of rats at a dose of 10.0 mg/kg administered perorally.; assay type: functional; settings: route oral; in short: as §1
[5] = test system: Rattus norvegicus; assay: Compound tested for its effect on conflict(FR) operant responding of rats at a dose of 3.0 mg/kg administered perorally.; assay type: functional; settings: route oral; in short: as §1
[6] = species: Rattus norvegicus; assay: Anxiolytic response measured by antagonism of pentylenetetrazole discriminative stimuli in rats.; assay type: functional
In short: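 Rats trained to discriminate a subconvulsant dose of pentylenetetrazole (PTZ) from vehicle. Test compound given 30 min before the PTZ dose. Antagonism of the PTZ stimulus is scored as the anxiolytic response. ED50 values by probit analysis, with 95% confidence limits.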

[7] = test system: Rattus norvegicus; assay: Minimal effective oral dose to cause VI response decrement in rats.; assay type: functional; in short: as §1
[8] = test system: Rattus norvegicus; assay: Minimal effective oral dose to cause increase in conflict response in rats after po administration.; assay type: functional; in short: as §1
[9] = target: GABA-A receptor; anion channel (Rattus norvegicus) (UniProt O09028+P15431+P18506+P18508+P19969+P20236+P23574+P23576+P28471+P28473+P30191+P62813+P63079+P63138+Q91ZM7+Q9ES14); assay: GABA ratio measured by the IC50 in the absence of GABA compared to the IC50 in the presence of GABA in rats.
In short: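 Modified [3H]flunitrazepam binding in rat forebrain, with IC50 measured with and without GABA. Ratio = IC50 without GABA divided by IC50 with GABA.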

[10] = test system: Rattus norvegicus; assay: Anxiolytic response at 10 mg/Kg measured by antagonism of pentylenetetrazole discriminative stimuli in rats.; assay type: functional
[11] = target: GABA-A receptor; anion channel; assay: Displacement of [3H]flunitrazepam from GABA-A Benzodiazepine receptors in rat forebrain
[12] = test system: Rattus norvegicus; assay: Minimal effective oral dose to cause ethanol interaction in rats.; assay type: functional
In short: (§2)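 Rotorod test of ethanol interaction in male Wistar (Crl:(WI)BR) rats, 130–160 g. Vehicle or test compound (0, 1, 3, 10 mg/kg) given orally 30 min before ethanol. Graded ethanol doses given ip 30 min before rotorod testing. Ethanol ED50 reported with confidence limits, P < 0.05.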

[13] = test system: Rattus norvegicus; assay: Compound tested for its effect on Nonconflict(VI) operant responding of rats at a dose of 30.0 mg/kg administered perorally.; assay type: functional; settings: route oral; in short: as §1
[14] = test system: Rattus norvegicus; assay: Compound tested for its effect on conflict(FR) operant responding of rats at a dose of 30.0 mg/kg administered perorally.; assay type: functional; settings: route oral; in short: as §1
[15] = test system: Rattus norvegicus; assay: Compound tested for its effect on Nonconflict (VI) operant responding of rats at a dose of 30.0 mg/Kg administered perorally.; assay type: functional; in short: as §1
[16] = test system: Rattus norvegicus; assay: Compound tested for its effect on conflict (FR) operant responding of rats at a dose of 30.0 mg/Kg administered perorally.; assay type: functional; in short: as §1
[17] = test system: Rattus norvegicus; assay: Compound tested for its effect on Nonconflict (VI) operant responding of rats at a dose of 10.0 mg/Kg administered perorally.; assay type: functional; in short: as §1
[18] = test system: Rattus norvegicus; assay: Interaction with ethanol in Rotarod performance at a dose of 0 mg/Kg in rats.; assay type: functional; in short: as §2
[19] = test system: Rattus norvegicus; assay: Interaction with ethanol in Rotarod performance at a dose of 1 mg/Kg in rats.; assay type: functional; in short: as §2
[20] = test system: Rattus norvegicus; assay: Interaction with ethanol in Rotarod performance at a dose of 3 mg/Kg in rats.; assay type: functional; in short: as §2
[21] = test system: Rattus norvegicus; assay: Compound tested for its effect on Nonconflict (VI) operant responding of rats at a dose of 3.0 mg/Kg administered perorally.; assay type: functional; in short: as §1
[22] = test system: Rattus norvegicus; assay: Compound tested for its effect on conflict (FR) operant responding of rats at a dose of 10.0 mg/Kg administered perorally.; assay type: functional; in short: as §1
[23] = test system: Rattus norvegicus; assay: Compound tested for its effect on conflict (FR) operant responding of rats at a dose of 3.0 mg/Kg administered perorally.; assay type: functional; in short: as §1
[24] = test system: Rattus norvegicus; assay: Compound tested for its effect on Nonconflict (VI) operant responding of rats at a dose of 1.0 mg/Kg administered perorally.; assay type: functional; in short: as §1
[25] = test system: Rattus norvegicus; assay: Interaction with ethanol in Rotarod performance at a dose of 10 mg/Kg in rats.; assay type: functional; in short: as §2
[26] = test system: Rattus norvegicus; assay: Compound tested for its effect on conflict (FR) operant responding of rats at a dose of 1.0 mg/Kg administered perorally.; assay type: functional; in short: as §1

Oc1nc2c(c3nc(-c4ccccc4F)nn13)CN(Cc1cccnc1)CC2
pIC50 [1]: 9.13
Change in response rate [2]: -21%
Change in response rate [3]: -8%
Change in response rate [4]: 322%
Change in response rate [5]: 129%
ED50 [6]: 3.65 mg/kg
MED [7]: 10 mg/kg
MED [8]: 10 mg/kg
GABA ratio [9]: 1.4

Oc1nc2c(c3nc(-c4ccccc4F)nn13)CN(Cc1ccccn1)CC2
pIC50 [1]: 9.19
GABA ratio [9]: 1.65
inhibition in vivo at 10 mg/kg [10]: 50%

O=C1C2C=Nc3ccccc3C2=NN1c1ccccc1 (stereo not given) [CGS-8216]
pIC50 [11]: 9.35
GABA ratio [9]: 0.82

O=C(c1ccccc1)N1CCc2nc(O)n3nc(-c4ccccc4F)nc3c2C1
pIC50 [1]: 7.30

O=C1C2C=Nc3ccccc3C2=NN1c1ccc(Cl)cc1 (stereo not given) [CGS-9896]
ED50 [6]: 2.3 mg/kg
MED [12]: 30 mg/kg
MED [8]: 10 mg/kg

NC(Cc1ccccc1)C(=O)N1CCc2nc(O)n3nc(-c4ccccc4F)nc3c2C1 (stereo not given)
pIC50 [1]: < 7.00

CC1c2nc(O)n3nc(-c4ccccc4F)nc3c2CN1Cc1ccccc1 (stereo not given)
pIC50 [1]: < 6.00

O=S(=O)(c1cccnc1)N1CCc2nc(O)n3nc(-c4ccccc4F)nc3c2C1
pIC50 [1]: 8.27
GABA ratio [9]: 1.3

Oc1nc2ccc(Cl)cc2c2nc(-c3ccccc3F)nn12
pIC50 [1]: 9.30
GABA ratio [9]: 0.79

Oc1nc2c(c3nc(-c4ccccc4F)nn13)CN(Cc1ccncc1)CC2
pIC50 [1]: 8.72
GABA ratio [9]: 1.14

Oc1nc2c(c3nc(-c4ccc(F)cc4)nn13)CN(Cc1ccccc1)CC2
pIC50 [1]: 8.27
Change in response rate [2]: -17%
Change in response rate [13]: -38%
Change in response rate [4]: 30%
Change in response rate [14]: 372%
ED50 [6]: 2.55 mg/kg
MED [7]: 30 mg/kg
MED [8]: 30 mg/kg
GABA ratio [9]: 1.7

Oc1nc2c(c3nc(-c4ccccc4F)nn13)CNCC2
pIC50 [1]: 6.35

Oc1nc2c(c3nc(-c4ccc(Cl)cc4)nn13)CN(Cc1ccccc1)CC2
pIC50 [1]: 7.65
Change in response rate [15]: -45%
Change in response rate [16]: 104% and 188%
ED50 [6]: 6.43 mg/kg
Change in response rate [17]: 4%
MED [7]: 30 mg/kg
GABA ratio [9]: 2.45

Oc1nc2c(c3nc(-c4ccccc4F)nn13)CN(CCc1ccccc1)CC2
pIC50 [1]: 7.55

O=C(Nc1ccccc1)N1CCc2nc(O)n3nc(-c4ccccc4F)nc3c2C1
pIC50 [1]: 7.17

Oc1nc2c(c3nc(-c4ccccc4)nn13)CN(Cc1ccccc1)CC2
pIC50 [1]: 8.66
ED50 [18]: 1320 mg/kg
ED50 [19]: 984 mg/kg
ED50 [20]: 832 mg/kg
Change in response rate [21]: -4%
Change in response rate [22]: 367%
Change in response rate [23]: 167%
ED50 [6]: 2.6 mg/kg
Change in response rate [24]: 0%
Change in response rate [17]: 12%
MED [12]: 1 mg/kg
MED [8]: 3 mg/kg
GABA ratio [9]: 1.4
ED50 [25]: 563 mg/kg
Change in response rate [26]: 35%

— ChEMBL document CHEMBL1125833, “Anxiolytic properties of certain annelated [1,2,4]triazolo[1,5-c]pyrimidin-5(6H)-ones” (J Med Chem, 1991)
